Shown are actives, neighbours in structure and some others; about 4.6% of the full set was active somewhere.
TAAR1 antagonist – antagonists of human TAAR1. Q96RJ0. CHO RD-HGA16 TAAR1, Fluo-8 calcium fluorescence, antagonist. inhibition, % at 3 µM. hit rate 1.5% among 360,000;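 active = inhibition above a per-plate cutoff, the mean inhibition of test compounds on that plate plus 3 SD, cut at about 49% in these data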
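Test system: CHO RD-HGA16 cells bearing hTAAR1 | Reagent: β-PEA, EC80 | Compound dosing: 3 µM, single point | Schedule: Dye loading 75 min at 37 °C, then 30 min room temperature | Signal: Calcium fluorescence with Fluo-8 | Evaluation: Percent inhibition of PEA-evoked calcium signal, max/basal emission ratio | Control set: DMSO-only wells and EC80 β-PEA-stimulated wells | Repeats: Singlicate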
TAAR1 agonist – agonists of human TAAR1. CHO RD-HGA16 TAAR1, Fluo-8 calcium fluorescence; vehicle wells 0%, saturating PEA agonist 100%. activation, % at 3 µM. hit rate 0.99% among 360,000;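 active = activation above the mean activation of all test compounds in the run plus 3 SD, cut at about 38% in these data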
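Assay system: CHO-derived RD-HGA16 cells with stable Gα16 and human TAAR1; timing: 17-24 h seeding, 75 min 37 °C dye, 30 min RT; read-out: % activation from peak over basal fluorescence ratio, DMSO-to-PEA scaled; measured by: kinetic Fluo-8 calcium fluorescence; benchmarks: low control DMSO, high control PEA (EC100); doses: 3 µM single concentration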
CHO parental Ca – signal in parental CHO cells, OX1R antagonist counter-screen; parental CHO-K1, ATP-induced calcium, Fluo-8 fluorescence; hit rate 0.63% among 330,000; inhibition, % at 5.6 µM;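 active = inhibition above that plate's mean sample inhibition plus 3 SD, cut at about 26% in these data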
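Assay system: parental CHO cells; Read-out basis: percent inhibition of ATP-evoked calcium rise, normalized to controls; Benchmarks: ATP and no-ATP DMSO wells; Compound dosing: single nominal dose of 5.6 µM per compound; Signal: Fluo-8 calcium dye fluorescence; Also added: ATP as calcium-mobilizing challenge; Repeats: singlicate.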
OX1R antag-1 – blocks the human orexin 1 receptor | O43613 | CHO/OX1R cells, Fluo-8 calcium fluorescence, orexin A | inhibition, % at 5 µM | hit rate 0.43% among 330,000;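 active = inhibition above its plate's threshold, mean inhibition of all tested compounds on the plate plus 3 SD, cut at about 37% in these data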
Target sequence (O43613 whole entry, looked up): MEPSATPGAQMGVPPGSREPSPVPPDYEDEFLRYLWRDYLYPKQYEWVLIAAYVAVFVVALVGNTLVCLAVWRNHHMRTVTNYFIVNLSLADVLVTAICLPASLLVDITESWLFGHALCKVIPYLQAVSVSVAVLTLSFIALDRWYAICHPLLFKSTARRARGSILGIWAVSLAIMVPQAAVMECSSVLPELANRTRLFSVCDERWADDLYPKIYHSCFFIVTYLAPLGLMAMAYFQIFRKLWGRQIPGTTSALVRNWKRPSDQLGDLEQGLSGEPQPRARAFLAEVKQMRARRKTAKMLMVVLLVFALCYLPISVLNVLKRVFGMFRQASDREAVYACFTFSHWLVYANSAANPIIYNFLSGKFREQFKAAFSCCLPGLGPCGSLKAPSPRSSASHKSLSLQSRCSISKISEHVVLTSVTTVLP
OX1R antag-2 – blocks the human orexin 1 receptor; O43613; OX1R-expressing cells, FRET antagonist read-out; inhibition, % at 6.6 µM; hit rate 1.8% among 330,000; in the data active = inhibition mostly above about 38%, no sharp cut-off; inactive = mostly below about 40%
GPR7 antagonist – blocks human GPR7 receptor signaling | P48145 | GPR7-expressing cells, fluorescence antagonist assay | inhibition, % at 4.4 µM | hit rate 1.1% among 290,000 | AID 1861; in the data active = inhibition above about 16%, passing the limit was not always enough;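 note: cells stimulated with the agonist NPW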
GPR7 antag cf – human GPR7 antagonism, confirmation assay; shares compounds with GPR7 antagonist; GPR7-expressing cells, calcium fluorescence antagonist mode; inhibition, % at 4.4 µM; hit rate 52% among 2,400; AID 1952; in the data active = inhibition above about 24%;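 note: stimulated with the GPR7 agonist NPW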
MCHR1 antag – antagonizes human MCHR1, a GPR7 antagonist counter-screen; AID 2148; shares compounds with GPR7 antagonist; inhibition, % at 4.4 µM; MCHR1-expressing cells, fluorescence antagonist assay; hit rate 62% among 2,400; in the data active = inhibition above about 22%
Numbers stand for hits; – = inactive; · = no result shown.

SMILES	TAAR1 antagonist	TAAR1 agonist	CHO parental Ca	OX1R antag-1	OX1R antag-2	GPR7 antagonist	GPR7 antag cf	MCHR1 antag
Cc1nonc1CN(C)C(=O)c1cc(COc2ccc(F)cc2Cl)on1	–	–	–	–	–	30	–	26
CCOC(=O)[C@]12CCC=C1N(Cc1ccccc1)C(=O)[C@H](CC(=O)NCCCN1CCCC1=O)C2	–	–	·	·	·	·	·	·
Cc1ccc(CNC(=O)C2CC(c3cccc([N+](=O)[O-])c3)=NO2)cc1 (centres undefined)	–	–	–	–	–	32	–	34
COc1ccc(C(=O)Nc2cc(C(=O)c3ccccc3)c(C)oc2=O)cc1	–	–	–	–	–	–	·	·
CCN(CC)CCn1c(=N)n(CC(O)COc2ccccc2)c2ccccc21 (centres undefined)	–	–	–	–	–	29	–	–
COC(=O)c1ccc(NC(=O)Nc2cccc(F)c2)cc1	–	38.6	–	–	–	31.6	53.7	64.6
COc1ccc(Nc2nc3ccccc3nc2-n2nc(C)cc2C)cc1	–	–	–	–	–	–	·	·
CCCN(CC(=O)Nc1ccc(Cl)cc1Cl)C(=O)/C=C/c1cc(OC)ccc1OC	–	–	–	–	–	–	·	·
CCCCC(=O)NC(N1CCCCC1)C(Cl)(Cl)Cl (centres undefined)	–	–	–	–	–	–	·	·
COc1cccc(NC(=O)CCN2C(=O)c3cccc([N+](=O)[O-])c3C2=O)c1	–	–	–	–	–	–	·	·
CC1CC(C)CN(C(=O)c2ccc(S(=O)(=O)N3CC(C)CC(C)C3)cc2)C1 (centres undefined)	–	–	–	–	–	25.1	23.8	22.9
O=C(NC1CCSc2ccccc21)c1cccc(Br)c1 (centres undefined)	–	–	–	–	–	27	–	–
Cc1cc(C(=O)N[C@H](c2ccccc2)[C@@]2(C)C[C@@H]2[C@@H](C)C(=O)Nc2ccc3ccccc3c2)no1	52.8	–	–	–	–	29.3	46.0	63.6
Cc1cc(C)nc(CCNC(=O)c2cc(COc3ccccc3)on2)n1	–	–	–	–	–	27.3	–	–
Cc1ccc(S(=O)(=O)NCCCNc2ccc([N+](=O)[O-])cc2)cc1	–	–	–	–	–	41.2	45.3	70.7
CC(C)(C)c1ccc(C(=O)Nc2c3c(nn2C(C)(C)C)CS(=O)(=O)C3)cc1	–	–	–	–	–	26	–	23
CN(C)S(=O)(=O)c1cccc(NC(=O)CSc2nc3ccccc3[nH]2)c1	–	–	–	–	–	–	·	·
COc1ccc2c(c1)C(=O)N(c1ccccc1)C(=O)C2	–	–	–	–	–	28.4	–	–
CC(C)C[C@@H](CN1CCC[C@@H]1CN1C(=S)NC[C@@H]1Cc1ccc(O)cc1)N1C[C@H](Cc2ccc(O)cc2)N(CC2CCCCCC2)C1=S	–	–	·	·	·	·	·	·
COc1ccccc1NC(=O)Cc1csc(NC(=O)c2ccccc2)n1	–	–	–	–	–	–	·	·
Cc1cc(C)c(OCC(=O)Nc2ccccc2N2CCCCC2)c(C)c1	–	–	–	–	–	·	·	·
CC1CCCCC1NC(=O)CN1C(=O)CSc2cc(S(=O)(=O)N3CCCCCC3)ccc21 (centres undefined)	–	–	–	–	–	27.7	–	–
Cc1ccc(NC(=O)c2nc(S(=O)(=O)Cc3ccccc3)ncc2Cl)cc1	–	–	38.9	–	–	35.4	59.8	98.3
C=CCO[C@H]1CN(C(=O)OC)[C@@H]2C[C@H]1Oc1ccccc12	–	–	·	·	·	·	·	·
O=C(C(=O)N1CCC(Cc2ccccc2)CC1)c1cccs1	–	–	·	·	·	·	·	·
O=C(NCCc1ccccc1)c1ccc(CS(=O)(=O)c2ccc(Br)cc2)o1	–	–	–	–	–	–	·	·
Cc1cc(NC(=O)C2CC(=O)OC2c2ccccc2)no1 (centres undefined)	–	–	–	–	–	–	·	·
O=C(Cn1cnc([N+](=O)[O-])c1)NCc1ccc(F)cc1	–	–	–	–	–	–	·	·

Compound activity deposited in PubChem by The Scripps Research Institute Molecular Screening Center.
